Assay results taken from ChEMBL document CHEMBL4196130, “3-(2-Carboxyethyl)indole-2-carboxylic Acid Derivatives: Structural Requirements and Properties of Potent Agonists of the Orphan G Protein-Coupled Receptor GPR17” (J Med Chem, 2018).
Calls of active or inactive are those of the source. The rule behind the calls is not given here.

Key:
[1] = biological target: T1, Uracil nucleotide/cysteinyl leukotriene receptor (Homo sapiens, UniProt Q13304); test: Agonist activity at human GPR17 expressed in human 1321N1 cells assessed as induction of calcium mobilization at >30 uM after 1 hr by Oregon Green BAPTA-1/AM dye-based fluorescence assay relative to control; type: functional, cell-based
T1 sequence (Q13304 whole entry): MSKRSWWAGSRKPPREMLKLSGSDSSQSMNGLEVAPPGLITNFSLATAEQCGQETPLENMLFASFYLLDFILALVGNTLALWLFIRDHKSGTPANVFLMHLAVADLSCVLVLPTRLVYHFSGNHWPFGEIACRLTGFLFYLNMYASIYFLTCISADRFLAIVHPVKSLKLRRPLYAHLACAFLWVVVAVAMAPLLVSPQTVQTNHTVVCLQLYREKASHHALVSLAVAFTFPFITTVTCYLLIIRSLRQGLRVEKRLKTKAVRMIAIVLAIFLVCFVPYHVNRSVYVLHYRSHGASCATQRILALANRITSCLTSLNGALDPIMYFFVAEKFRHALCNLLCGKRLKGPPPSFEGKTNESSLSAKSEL

[2] = biological target: T1, Uracil nucleotide/cysteinyl leukotriene receptor; test: Antagonist activity at human GPR17 expressed in human 1321N1 cells assessed as inhibition of MDL 29,951-induced calcium mobilization after 1 hr by Oregon Green BAPTA-1/AM dye-based fluorescence assay; type: functional, cell-based
Method in brief: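 Oregon Green BAPTA-1/AM calcium assay in hGPR17-1321N1 cells (1 h dye loading at 25°C in KRH buffer pH 7.4). Full inhibition curves were run for potent antagonists. Fluorescence was read at 520 nm.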

[3] = biological target: T1, Uracil nucleotide/cysteinyl leukotriene receptor; test: Agonist activity at human GPR17 expressed in human 1321N1 cells assessed as induction of calcium mobilization after 1 hr by Oregon Green BAPTA-1/AM dye-based fluorescence assay; type: functional, cell-based
Method in brief: (§1)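 Stably transfected 1321N1 astrocytoma cells were trypsin/EDTA-harvested, held 45 min at 37°C, then loaded 1 h at 25°C in KRH buffer pH 7.4 with 3 µM Oregon Green BAPTA-1/AM and 1% Pluronic F127, washed, and plated at ~16,000 cells/well. Fluorescence was read at 520 nm for 30 s after compound injection. Efficacy was expressed relative to the maximum given by 10 µM MDL 29,951. EC50 came from concentration-response curves, run for compounds exceeding 50% stimulation at 10 µM. At least three independent experiments, each in duplicate.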

[4] = biological target: T1, Uracil nucleotide/cysteinyl leukotriene receptor; test: Agonist activity at human GPR17 expressed in human 1321N1 cells assessed as induction of calcium mobilization after 1 hr by Oregon Green BAPTA-1/AM dye-based fluorescence assay relative to MDL 29,951; type: functional, cell-based; method in brief: as §1
[5] = biological target: T1, Uracil nucleotide/cysteinyl leukotriene receptor; test: Agonist activity at human GPR17 expressed in human 1321N1 cells assessed as induction of calcium mobilization at >100 uM after 1 hr by Oregon Green BAPTA-1/AM dye-based fluorescence assay relative to control; type: functional, cell-based
[6] = biological target: T1, Uracil nucleotide/cysteinyl leukotriene receptor; test: Antagonist activity at human GPR17 expressed in human 1321N1 cells assessed as inhibition of MDL 29,951-induced calcium mobilization at 30 uM after 1 hr by Oregon Green BAPTA-1/AM dye-based fluorescence assay relative to control
[7] = biological target: P2Y purinoceptor 12 (Homo sapiens) (UniProt Q9H244); test: Agonist activity at human P2Y12 receptor transfected in CHO cells assessed as induction of beta-arrestin translocation; type: functional, cell-based
Sequence of P2Y purinoceptor 12 (Homo sapiens) (Q9H244 whole entry): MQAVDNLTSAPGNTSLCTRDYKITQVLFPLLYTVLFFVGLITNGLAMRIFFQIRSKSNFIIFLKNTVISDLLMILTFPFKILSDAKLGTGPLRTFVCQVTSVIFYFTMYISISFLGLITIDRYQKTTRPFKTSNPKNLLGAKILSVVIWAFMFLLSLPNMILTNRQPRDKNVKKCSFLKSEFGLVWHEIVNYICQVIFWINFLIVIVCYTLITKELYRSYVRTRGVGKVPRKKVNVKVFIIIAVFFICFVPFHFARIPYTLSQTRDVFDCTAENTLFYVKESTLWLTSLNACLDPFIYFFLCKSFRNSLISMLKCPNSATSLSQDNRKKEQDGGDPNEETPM
Method in brief: (§2)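 β-Arrestin translocation assays were run in CHO cells stably transfected with human P2Y12 or P2Y14 receptors.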

[8] = biological target: P2Y purinoceptor 6 (Homo sapiens) (UniProt Q15077); test: Agonist activity at human P2Y6 receptor transfected in human 1321N1 cells assessed as induction of calcium mobilization after 30 mins in presence of UDP by fluo-4 dye based assay; type: functional, cell-based
Sequence of P2Y purinoceptor 6 (Homo sapiens) (Q15077 whole entry): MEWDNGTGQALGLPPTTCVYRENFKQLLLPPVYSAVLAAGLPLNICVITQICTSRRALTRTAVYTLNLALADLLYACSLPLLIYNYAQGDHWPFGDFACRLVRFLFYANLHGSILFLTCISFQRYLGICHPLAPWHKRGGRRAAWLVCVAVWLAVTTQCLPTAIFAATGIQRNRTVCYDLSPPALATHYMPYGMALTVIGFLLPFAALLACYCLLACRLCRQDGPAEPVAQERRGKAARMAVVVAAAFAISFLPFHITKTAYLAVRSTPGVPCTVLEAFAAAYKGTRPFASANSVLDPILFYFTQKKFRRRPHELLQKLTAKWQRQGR
Method in brief: (§3)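 Calcium mobilization was measured in 1321N1 astrocytoma cells stably transfected with human P2Y1, P2Y2, P2Y4 or P2Y6 receptors, read on a Flexstation III microplate reader.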

[9] = biological target: P2Y purinoceptor 1 (Homo sapiens) (UniProt P47900); test: Agonist activity at human P2Y1 receptor transfected in human 1321N1 cells assessed as induction of calcium mobilization after 30 mins in presence of ADP by fluo-4 dye based assay; type: functional, cell-based; method in brief: as §3
Sequence of P2Y purinoceptor 1 (Homo sapiens) (P47900 whole entry): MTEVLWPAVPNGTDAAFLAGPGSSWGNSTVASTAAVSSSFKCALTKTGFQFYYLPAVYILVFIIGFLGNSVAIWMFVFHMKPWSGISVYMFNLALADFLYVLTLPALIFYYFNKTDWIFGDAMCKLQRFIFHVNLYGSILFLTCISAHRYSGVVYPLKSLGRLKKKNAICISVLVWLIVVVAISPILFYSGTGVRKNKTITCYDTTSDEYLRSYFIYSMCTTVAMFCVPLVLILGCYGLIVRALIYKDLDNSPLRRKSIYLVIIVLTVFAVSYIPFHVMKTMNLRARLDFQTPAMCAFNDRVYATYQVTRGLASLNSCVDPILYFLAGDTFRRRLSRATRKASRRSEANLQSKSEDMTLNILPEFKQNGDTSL

P2Y purinoceptor 2 = P2Y purinoceptor 2 (Homo sapiens, UniProt P41231); test: Agonist activity at human P2Y2 receptor transfected in human 1321N1 cells assessed as induction of calcium mobilization after 30 mins in presence of UTP by fluo-4 dye based assay; type: functional, cell-based; method in brief: as §3
Sequence of P2Y purinoceptor 2 (P41231 whole entry): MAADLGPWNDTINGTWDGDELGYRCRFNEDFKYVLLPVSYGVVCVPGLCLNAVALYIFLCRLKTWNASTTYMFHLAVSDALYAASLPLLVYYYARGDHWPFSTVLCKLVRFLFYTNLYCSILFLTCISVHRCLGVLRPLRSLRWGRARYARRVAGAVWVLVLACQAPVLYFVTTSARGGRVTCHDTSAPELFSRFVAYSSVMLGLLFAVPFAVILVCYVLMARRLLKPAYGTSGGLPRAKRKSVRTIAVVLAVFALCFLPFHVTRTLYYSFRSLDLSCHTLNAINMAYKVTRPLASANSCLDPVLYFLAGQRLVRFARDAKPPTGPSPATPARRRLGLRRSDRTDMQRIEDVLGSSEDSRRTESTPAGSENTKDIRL

[10] = biological target: P2Y purinoceptor 4 (Homo sapiens) (UniProt P51582); test: Agonist activity at human P2Y4 receptor transfected in human 1321N1 cells assessed as induction of calcium mobilization after 30 mins in presence of UTP by fluo-4 dye based assay; type: functional, cell-based; method in brief: as §3
Sequence of P2Y purinoceptor 4 (Homo sapiens) (P51582 whole entry): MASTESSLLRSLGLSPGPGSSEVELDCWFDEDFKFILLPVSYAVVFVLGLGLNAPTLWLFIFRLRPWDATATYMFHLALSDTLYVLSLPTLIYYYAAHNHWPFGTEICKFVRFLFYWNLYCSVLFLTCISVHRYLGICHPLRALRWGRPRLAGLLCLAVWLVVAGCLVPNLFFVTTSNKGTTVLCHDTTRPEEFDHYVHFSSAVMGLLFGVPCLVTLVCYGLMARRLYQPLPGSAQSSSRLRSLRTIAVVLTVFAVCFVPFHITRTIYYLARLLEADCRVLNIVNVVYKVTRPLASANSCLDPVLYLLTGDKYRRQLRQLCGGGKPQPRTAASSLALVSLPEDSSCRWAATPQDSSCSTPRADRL

[11] = biological target: T2, P2Y purinoceptor 14 (Homo sapiens) (UniProt Q15391); test: Agonist activity at human P2Y14 receptor transfected in CHO cells assessed as induction of beta-arrestin translocation; type: functional, cell-based; method in brief: as §2
T2 sequence (whole entry): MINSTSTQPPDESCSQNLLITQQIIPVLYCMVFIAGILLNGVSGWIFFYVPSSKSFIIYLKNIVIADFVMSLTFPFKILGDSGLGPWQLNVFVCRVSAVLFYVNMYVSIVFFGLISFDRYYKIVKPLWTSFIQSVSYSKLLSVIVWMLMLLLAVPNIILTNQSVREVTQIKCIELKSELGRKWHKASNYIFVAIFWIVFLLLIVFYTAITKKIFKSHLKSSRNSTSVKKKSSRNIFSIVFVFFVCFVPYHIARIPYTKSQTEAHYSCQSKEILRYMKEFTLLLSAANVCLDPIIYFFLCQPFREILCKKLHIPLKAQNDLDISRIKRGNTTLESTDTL

| Structure (SMILES) | Activity [1] | EC50 [3] | Emax [4] | further results |
| --- | --- | --- | --- | --- |
| COc1ccc2c(c1)c(CC(=O)O)c(C)n2C(=O)c1ccc(Cl)cc1 [INDOMETHACIN] | 0% |  |  | IC50 [2]: 28.8 µM |
| O=C(O)CCc1c(C(=O)O)[nH]c2c1ccc1ccccc12 | 0% | > 30 µM |  |  |
| COc1ccc2[nH]c(C(=O)O)c(CCC(=O)O)c2c1 | 5% | > 30 µM |  |  |
| O=C(O)CCc1c(C(=O)O)[nH]c2cc(-c3ccco3)ccc12 |  | 4.13 µM | 74% |  |
| O=C(O)CCc1c(C(=O)O)[nH]c2cc(Oc3ccccc3)ccc12 |  | 0.27 µM | 100% |  |
| Cn1c(C(=O)O)c(CCC(=O)O)c2c(Cl)cc(Cl)cc21 | 16% | > 30 µM |  |  |
| O=C(O)CCc1c(C(=O)O)[nH]c2cc(-c3ccc(F)cc3)cc(Cl)c12 |  | 0.423 µM | 92% |  |
| O=C(O)CCc1c(C(=O)O)[nH]c2cc(Cl)c(Cl)cc12 | 11% | > 30 µM |  |  |
| O=C(O)CCc1c(C(=O)O)[nH]c2cccc(-c3ccccc3)c12 |  | > 100 µM |  | Activity [5]: 3% |
| O=C(O)CCc1c(C(=O)O)[nH]c2c(F)c(-c3ccccc3)ccc12 |  | 3.01 µM | 65% |  |
| O=C(O)CCc1c(C(=O)O)[nH]c2cc(-c3cccs3)ccc12 |  | 9.55 µM | 87% |  |
| O=C(O)CCc1c(C(=O)O)[nH]c2c(Cl)ccc(Cl)c12 | 1% | > 30 µM |  |  |
| O=C(O)CCc1c(C(=O)O)[nH]c2cc(Cl)ccc12 |  |  | 84% |  |
| O=C(O)CCc1c(C(=O)O)[nH]c2cc(Cl)cc(-c3ccc(F)cc3)c12 |  | 3.68 µM | 101% |  |
| O=C(O)CCCc1c(C(=O)O)[nH]c2cc(Cl)cc(Cl)c12 | 1% | > 30 µM |  |  |
| O=C(O)Cc1c[nH]c2ccc(O)cc12 | 1% |  |  | IC50 [2]: > 30 µM; inhibition [6]: 7% |
| O=C(O)CCc1c(C(=O)O)n(CCC(=O)O)c2cc(Cl)cc(Cl)c12 |  | 5.44 µM |  |  |
| CC(C)c1ccc2[nH]c(C(=O)O)c(CCC(=O)O)c2c1 | 6% | > 30 µM |  |  |
| O=C(O)CCc1c(C(=O)O)[nH]c2ccccc12 | 8% | > 30 µM |  |  |
| O=C(O)CCc1c(C(=O)O)[nH]c2cc(-c3ccccc3)ccc12 |  |  | 83% |  |
| Cc1cc(C)c2c(CCC(=O)O)c(C(=O)O)[nH]c2c1 |  | 15.1 µM | 76% |  |
| COc1cccc2[nH]c(C(=O)O)c(CCC(=O)O)c12 |  | > 100 µM |  | Activity [5]: 4% |
| O=C(O)CCc1c(C(=O)O)[nH]c2cc(-c3ccccc3)cc(-c3ccccc3)c12 |  | 4.09 µM | 84% |  |
| O=C(O)CCc1c(C(=O)O)[nH]c2cc(I)cc(F)c12 |  | 0.0321 µM | 122% | Activity [7]: inactive; Activity [8]: inactive; Activity [9]: inactive; Activity (P2Y purinoceptor 2): inactive; Activity [10]: inactive; Activity [11]: inactive |

| Structure (SMILES) | Activity [1] | EC50 [3] | Emax [4] | further results |
| --- | --- | --- | --- | --- |
| O=C(O)CCc1c(C(=O)O)[nH]c2cc(F)cc(I)c12 |  | 1.47 µM | 92% |  |
| CCCCCOc1cc(Cl)c2c(CCC(=O)O)c(C(=O)O)[nH]c2c1 |  | 0.103 µM | 98% |  |
| O=C(O)CCc1c(C(=O)O)[nH]c2cc(F)cc(Br)c12 |  | 0.624 µM | 100% |  |
| CCCCCOc1cc(Cl)cc2[nH]c(C(=O)O)c(CCC(=O)O)c12 |  | ≥ 10 µM |  |  |
| O=C(O)CCc1c(C(=O)O)[nH]c2cc(F)ccc12 |  | ≥ 10 µM |  |  |
| O=C(O)CCc1c(C(=O)O)[nH]c2ccc(F)cc12 | 9% | > 30 µM |  |  |
| O=C(O)CCc1c(C(=O)O)[nH]c2cc(F)cc(F)c12 |  |  | 72% |  |
| O=C(O)CCc1c(C(=O)O)[nH]c2c(Cl)cc(Cl)c(Cl)c12 | 16% | > 30 µM |  |  |
| COc1ccc2c(CCC(=O)O)c(C(=O)O)[nH]c2c1 |  | > 100 µM |  | IC50 [2]: 8.4 µM; Activity [5]: 35% |
| O=C(O)CCc1c(C(=O)O)[nH]c2c(F)c(-c3ccc(F)cc3)ccc12 |  | > 100 µM |  |  |
| N[C@@H](Cc1c[nH]c2ccccc12)C(=O)O [TRYPTOPHAN] | 0% |  |  | IC50 [2]: > 30 µM; inhibition [6]: 1% |
| CN(C)CCc1c[nH]c2ccc(Cn3cncn3)cc12 [RIZATRIPTAN] | 0% |  |  | IC50 [2]: > 30 µM; inhibition [6]: 27% |
| O=C(O)/C=C/c1c(C(=O)O)[nH]c2cc(Cl)cc(Cl)c12 | 22% | > 30 µM |  |  |
| O=C(O)CCc1c(C(=O)O)[nH]c2c(Cl)c(Cl)ccc12 |  | > 100 µM |  | Activity [5]: 5% |
| O=C(O)CCc1c(C(=O)O)[nH]c2c(F)c(-c3cccs3)ccc12 |  | > 100 µM |  | Activity [5]: 21% |
| O=C(O)CCc1c(C(=O)O)[nH]c2cc(Br)cc(F)c12 |  | 0.0279 µM | 102% | Activity [7]: inactive; Activity [8]: inactive; Activity [9]: inactive; Activity (P2Y purinoceptor 2): inactive; Activity [10]: inactive; Activity [11]: inactive |
| O=C(O)CCc1c(C(=O)O)[nH]c2c(F)c(-c3ccco3)ccc12 |  | 14.4 µM | 57% |  |
| CCCCCCCCOc1cc(Cl)c2c(CCC(=O)O)c(C(=O)O)[nH]c2c1 |  | 0.117 µM | 77% |  |
| O=C(O)CCc1c(C(=O)O)[nH]c2cc(-c3ccc(F)cc3)ccc12 |  | 4.02 µM | 48% |  |
| O=C(O)CCc1c(C(=O)O)[nH]c2cc(Cc3ccccc3)ccc12 |  | 4.98 µM | 80% |  |
| O=C(O)CCc1c(C(=O)O)[nH]c2c(F)c(Br)ccc12 |  | 4.83 µM | 98% |  |
| O=C(O)CCc1c[nH]c2cc(Cl)cc(Cl)c12 |  | 1.68 µM | 41% |  |
| O=C(O)CCc1c(C(=O)O)[nH]c2c(F)c(Cl)ccc12 |  | 7.9 µM | 87% |  |
